ARFGAP1 inhibitor – inhibitors of rat ARFGAP1 | Arfgap1-stimulated ARF1 GTP hydrolysis, GDP FP detection | inhibition, % at 16.5 µM | actives 0.26% (n = 360,000) | AID 651572;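 active means inhibition above a per-plate limit, mean inhibition of low control wells plus 3 SD, cut at about 25% in these data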
Target sequence (Q62848 1-136 limits assumed): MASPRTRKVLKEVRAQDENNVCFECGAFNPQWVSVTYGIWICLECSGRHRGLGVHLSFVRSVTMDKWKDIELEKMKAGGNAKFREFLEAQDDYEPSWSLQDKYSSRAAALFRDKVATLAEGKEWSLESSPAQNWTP
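Assay system: purified rat His6-Arfgap1 residues 1-136 (GAP domain); Reagent: human Δ17 ARF1 bound to GTP; Dosing: 16.5 µM single point, 1.26% DMSO; Times: GTP hydrolysis reaction 2 h at 25 °C; Signal: FP, GDP Alexa 633 tracer displaced from anti-GDP antibody, 620/688 nm; Measure: % inhibition from polarization.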
ASAP1 GAP inh – blocks human ASAP1-stimulated Arf1 GTP hydrolysis; Q9ULH1; GDP FP detection; inhibition, % at 16.5 µM; actives 0.19% (n = 360,000); in the data active means inhibition above about 25%
Target sequence (Q9ULH1 325-724 limits assumed): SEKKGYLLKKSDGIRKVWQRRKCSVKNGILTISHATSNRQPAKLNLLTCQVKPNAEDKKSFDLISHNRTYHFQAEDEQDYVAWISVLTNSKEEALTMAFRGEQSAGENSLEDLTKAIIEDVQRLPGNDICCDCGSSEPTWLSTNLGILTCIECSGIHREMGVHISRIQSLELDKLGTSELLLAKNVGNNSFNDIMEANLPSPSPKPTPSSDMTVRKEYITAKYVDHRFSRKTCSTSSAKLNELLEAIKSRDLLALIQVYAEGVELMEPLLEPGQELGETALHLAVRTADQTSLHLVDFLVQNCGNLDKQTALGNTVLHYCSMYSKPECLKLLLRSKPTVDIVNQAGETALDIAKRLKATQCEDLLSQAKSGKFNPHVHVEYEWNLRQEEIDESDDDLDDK
PAFAH2 inh – PAFAH2 (human) inhibition; Q99487; actives 0.99% (n = 340,000); recombinant PAFAH2, FP-rhodamine activity probe, fluorescence polarization; inhibition, % at 3.39 µM;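 active means inhibition above the mean over all tested compounds plus 3 SD, cut at about 30% in these data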;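 further: inhibitors block probe labeling of enzyme so polarization drops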
pPAFAH FP inh – pPAFAH (human) enzyme inhibition; Q13093; recombinant pPAFAH, FP-rhodamine probe fluorescence polarization; actives 1.5% (n = 330,000); inhibition, % at 3.39 µM;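 active means inhibition above the mean inhibition across the screen plus 3 SD, cut at about 25% in these data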;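 further: inhibitors block binding of the rhodamine activity-based probe so polarization drops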
PAFAH1B2 inh – blocks human PAF acetylhydrolase 1b catalytic subunit 2; P68402; recombinant PAFAH1B2, FP-rhodamine activity probe, fluorescence polarization; inhibition, % at 3.39 µM; actives 1.2% (n = 340,000); AID 492953;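 active means inhibition above the mean of all tested compounds plus 3 SD, cut at about 24% in these data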
Target sequence (P68402 whole entry, looked up): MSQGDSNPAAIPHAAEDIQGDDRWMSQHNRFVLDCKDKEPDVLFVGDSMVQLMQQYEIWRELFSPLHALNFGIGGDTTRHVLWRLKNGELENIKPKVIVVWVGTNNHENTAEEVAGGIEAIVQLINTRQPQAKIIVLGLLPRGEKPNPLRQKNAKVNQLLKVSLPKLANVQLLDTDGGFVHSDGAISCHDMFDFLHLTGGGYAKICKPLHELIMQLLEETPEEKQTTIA
PAFAH1B3 FP inh – blocks human PAF acetylhydrolase 1B catalytic subunit 3; actives 0.28% (n = 340,000); recombinant PAFAH1B3, FP-rhodamine probe, fluorescence polarization; Q15102; inhibition, % at 3.39 µM; AID 492972;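 active means inhibition above the screen-wide average of all tested compounds plus 3 SD, cut at about 25% in these data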
pPAFAH FP conf – pPAFAH (human) inhibition, confirmed; AID 463230; inhibition, % at 3.39 µM; recombinant pPAFAH, FP-Rh probe fluorescence polarization; actives 72% (n = 2,300); shares compounds with pPAFAH FP inh;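 active means mean inhibition of the triplicate above the hit cutoff set for the earlier primary screen, cut at about 25% in these data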
Large screens that a line does not name were inactive (follow-up assays come after a bar, where shown). Only some compounds are listed: those with a hit (about 2.7% of all), similar ones and a draw of the others.

O=C(CC1CCCC1)N[C@H](C(=O)N1CCC[C@H]1C(=O)NC1CCCC1)c1ccccc1	none (no result: PAFAH2 inh, pPAFAH FP inh, PAFAH1B2 inh, PAFAH1B3 FP inh)
COc1cccc2c1C(=O)c1c(O)c3c(c(O)c1C2=O)C[C@@](O)(C(=O)CO)C[C@@H]3O[C@H]1C[C@H](N)[C@@H](O)[C@H](C)O1	PAFAH2 inh 55.0, pPAFAH FP inh 60.5, PAFAH1B2 inh 51.4, PAFAH1B3 FP inh 42.9 (no result: ARFGAP1 inhibitor, ASAP1 GAP inh) | pPAFAH FP conf 44.6
N#C/C(=N\Nc1ccc(Cl)c(Cl)c1)C(=O)C1CC1	pPAFAH FP inh 41 (no result: PAFAH2 inh, PAFAH1B2 inh, PAFAH1B3 FP inh) | pPAFAH FP conf 40
Cn1c2ccccc2c(=O)c2ccc(NCCc3cccs3)cc21	pPAFAH FP inh 38 | pPAFAH FP conf inactive
COC(=O)c1ccc(N2NC(=O)/C(=C/c3ccc(-c4ccc(Cl)c(C(=O)O)c4)o3)C2=O)cc1	none (no result: pPAFAH FP inh)
O=C(CCCSc1ccccc1)Nc1nc(-c2ccco2)c(-c2ccco2)s1	pPAFAH FP inh 56 | pPAFAH FP conf inactive
COc1ccc(-c2cccc(NC(=O)c3cccs3)c2)nn1	none
COc1ccc(OC)c(/C=N/c2c(-c3ccc(O)c(OC)c3)nc3ccccn23)c1	none
COc1ccc(C(=O)N(C)[C@H]2C[C@H]3c4[nH]c5c(-c6ccccc6)cccc5c4CCN3C(=O)[C@H]2[C@H](C)O)cc1	none (no result: PAFAH2 inh, pPAFAH FP inh, PAFAH1B2 inh, PAFAH1B3 FP inh)
Cc1ccc(C)n1Cc1ccc(C(=O)O)cc1	pPAFAH FP inh 47 (no result: ARFGAP1 inhibitor, ASAP1 GAP inh) | pPAFAH FP conf 62
CC1(C)CCC/C(=C\c2ccccc2)C1=O	pPAFAH FP inh 46 | pPAFAH FP conf inactive
CN(C(=O)CCc1cn(C)c2ccccc12)c1ccc(Oc2cccnc2)cc1	none (no result: PAFAH2 inh, pPAFAH FP inh, PAFAH1B2 inh, PAFAH1B3 FP inh)
CN(c1ccccc1)c1ccc(/C=C(\CCC(=O)O)c2nc3ccccc3s2)cc1[N+](=O)[O-]	PAFAH2 inh 32.2, pPAFAH FP inh 53.9, PAFAH1B2 inh 89.0 | pPAFAH FP conf 57.6
COc1ccccc1C(=O)NCC(=O)OCC(=O)Nc1ccc2[nH]c(=O)[nH]c2c1	pPAFAH FP inh 39 | pPAFAH FP conf inactive
COc1cccc2c1cc1c(=O)n(CC(=O)N3CCCC3)nc(C)n12	none (no result: pPAFAH FP inh)
CCCCNC(=O)c1sc(=S)n2c1[nH]c(=O)c1ccccc12	PAFAH2 inh 38.0, pPAFAH FP inh 34.9, PAFAH1B2 inh 26.1, PAFAH1B3 FP inh 30.9 | pPAFAH FP conf 63.1
COCCN(C(=O)COC(=O)c1cc2c(s1)CCC2)c1c(N)n(Cc2ccccc2)c(=O)[nH]c1=O	PAFAH2 inh 57.3, pPAFAH FP inh 56.4 | pPAFAH FP conf 34.4
CCCCNC(=O)c1ccc2nc(-c3ccco3)c(-c3ccco3)nc2c1	pPAFAH FP inh 61 | pPAFAH FP conf inactive
CC(OC(=O)c1ccc(Cl)cc1)C(=O)NCc1ccc2c(c1)OCO2 (stereo not drawn)	pPAFAH FP inh 53.7 | pPAFAH FP conf inactive
CC(=O)c1ccc(NC(=O)COC(=O)C2C3CC4OC(=O)C2C4C3)cc1 (stereo not drawn)	none
CC(C)(C)c1ccc(C(=O)Nc2sc3c(c2C(=O)O)CCC3)cc1	pPAFAH FP inh 37, PAFAH1B2 inh 47 | pPAFAH FP conf 41
O=C(NCC1CCCO1)c1ccc2c(c1)N(Cc1ccc(Cl)cc1)CCS2 (stereo not drawn)	none (no result: PAFAH2 inh, pPAFAH FP inh, PAFAH1B2 inh, PAFAH1B3 FP inh)
O=C(N/N=C/c1ccccc1)c1ccc(CN2C(=O)c3cccc4cccc2c34)cc1	none
CCOc1ccc2[nH]c3c(N4CCN(c5ccccn5)CC4)ncnc3c2c1	pPAFAH FP inh 44 | pPAFAH FP conf inactive
O=C1OCC/C1=C\c1ccccc1	none
CCc1ccc(C2C(C#N)=C(N)Oc3cc(N)ccc32)cc1 (stereo not drawn)	pPAFAH FP inh 59 | pPAFAH FP conf inactive
COc1cc(/C=N/Nc2nc3ccccc3s2)cc([N+](=O)[O-])c1O	pPAFAH FP inh 43 | pPAFAH FP conf 47
CN(C)S(=O)(=O)c1cc(NC(=O)COC(=O)C2COc3ccccc3O2)ccc1Cl (stereo not drawn)	none
CCCn1nc([N+](=O)[O-])c(C(C#N)c2nc3ccccc3s2)c(Cl)c1=O (stereo not drawn)	PAFAH2 inh 60.1, pPAFAH FP inh 56.5 | pPAFAH FP conf 51.4
CC(=O)c1ccc2noc(-c3ccc(Cl)cc3)c2c1	none
O=C(NCc1ccccc1)c1ccc2nc(-c3ccco3)c(-c3ccco3)nc2c1	pPAFAH FP inh 71 | pPAFAH FP conf 58
COc1cccc(N2C(=O)CC(Nc3ccc(N4CCOCC4)cc3)C2=O)c1 (stereo not drawn)	PAFAH2 inh 33, pPAFAH FP inh 39 (no result: ARFGAP1 inhibitor, ASAP1 GAP inh) | pPAFAH FP conf inactive
CN(C)C(CNC(=O)c1cc(S(=O)(=O)N2CCOCC2)ccc1F)c1cccs1 (stereo not drawn)	none
O=C(NN1C(=O)/C(=C/C=C/c2ccco2)SC1=S)c1ccccc1O	PAFAH2 inh 59, pPAFAH FP inh 78, PAFAH1B3 FP inh 26 | pPAFAH FP conf 67
CC(C)(C)OC(=O)N1CCC(C(=O)Nc2ccc(C(=O)N3CCCC3)cc2)CC1	none (no result: pPAFAH FP inh)
CC(C)C(NC(=O)c1c(F)cccc1F)C(=O)OCN1C(=O)c2ccccc2C1=O (stereo not drawn)	none
CCC(=O)OC1(C)C(=O)C=C2C=C(c3ccsc3)OC=C2C1=O (stereo not drawn)	pPAFAH FP inh 48 (no result: ARFGAP1 inhibitor, ASAP1 GAP inh) | pPAFAH FP conf 34
OC1(c2ccc(Cl)cc2)CCN(Cc2cn[nH]c2-c2ccc(F)cc2)CC1	pPAFAH FP inh 58 | pPAFAH FP conf inactive
Cn1c(=O)c2ncn(CC(=O)Nc3nc(-c4ccc(Cl)cc4)cs3)c2n(C)c1=O	none
O=C1C=C(O)c2c(O)cc(O)c(O)c2C1=O	PAFAH2 inh 45, pPAFAH FP inh 85, PAFAH1B3 FP inh 40 | pPAFAH FP conf 52
O=C(O)c1cc(Cl)c2c(c1)[C@@H]1C=CC[C@@H]1[C@H](c1ccc(S(=O)(=O)N3CCOCC3)cc1)N2	PAFAH2 inh 40.8, pPAFAH FP inh 45.9 (no result: ARFGAP1 inhibitor, ASAP1 GAP inh) | pPAFAH FP conf inactive
Cn1c(SCCS(=O)(=O)c2ccc(Cl)cc2)nnc1-c1ccccc1	none
N#C/C(=C\c1ccc([N+](=O)[O-])o1)C(=O)Nc1ccc(F)cc1	pPAFAH FP inh 43.6 | pPAFAH FP conf inactive
Nc1cccc2c(=O)c3ccccc3[nH]c12	pPAFAH FP inh 41 | pPAFAH FP conf inactive
